Reference: ChEMBL document CHEMBL4196230, “Design, Synthesis, and Blood-Brain Barrier Transport Study of Pyrilamine Derivatives as Histone Deacetylase Inhibitors” (ACS Med Chem Lett, 2018)

Columns and labels:
[1] = Blood brain barrier permeability in Wistar rat brain at 20 uM by LC-MS/MS analysis; format: ADME, tissue-based
Summary of the method: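 Right cerebral hemisphere of rat perfused with buffer containing test agent (20 µM) at 4.9 mL/min for 1 min.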

[2] = Substrate activity at PYSOCA in human CMEC/D3 cells assessed as transporter-mediated drug uptake clearance assessed per mg protein at 4degC measured up to 10 mins; format: ADME, cell-based
Summary of the method: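 Uptake by hCMEC/D3 cells followed over time at 37 °C or 4 °C. Clearance was calculated from the initial linear slope, expressed per mg protein. Mean ± S.E., n = 4.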

[3] = Substrate activity at PYSOCA in human CMEC/D3 cells assessed as transporter-mediated drug uptake measured for 1 min at 37degC in presence of NH4Cl under intracellular acidification condition; format: ADME, cell-based
Summary of the method: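 hCMEC/D3 cells were pretreated in transport buffer with or without 30 mM NH4Cl. Uptake was then measured at 37 °C for 1 min with or without 30 mM NH4Cl (Control, Pre and Acute conditions). Mean ± S.E., n = 4.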

[4] = Substrate activity at PYSOCA in human CMEC/D3 cells assessed as transporter-mediated drug uptake measured for 2 mins at 37degC in presence of tramadol; format: ADME, cell-based
[5] = Substrate activity at PYSOCA in human CMEC/D3 cells assessed as transporter-mediated drug uptake measured for 2 mins at 37degC in presence of metabolic inhibitor NaN3; format: ADME, cell-based
Summary of the method: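 To deplete cellular ATP, hCMEC/D3 cells were pretreated with 0.1% NaN3 for 20 min. Uptake was then measured at 37 °C for 2 min. Mean ± S.E., n = 4.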

[6] = Substrate activity at PYSOCA in human CMEC/D3 cells assessed as transporter-mediated drug uptake measured for 2 mins at 37degC in presence of varenicline; format: ADME, cell-based
[7] = Substrate activity at PYSOCA in human CMEC/D3 cells assessed as transporter-mediated drug uptake measured for 2 mins at 37degC in presence of decynium-22; format: ADME, cell-based
[8] = Substrate activity at PYSOCA in human CMEC/D3 cells assessed as transporter-mediated drug uptake measured for 2 mins at 37degC in presence of TEA; format: ADME, cell-based
[9] = Substrate activity at PYSOCA in human CMEC/D3 cells assessed as transporter-mediated drug uptake measured for 2 mins at 37degC in presence of pyrilamine; format: ADME, cell-based
[10] = target: Histone deacetylase 1 (Homo sapiens, UniProt Q13547); assay: Inhibition of recombinant human C-terminal FLAG/His-tagged HDAC1 expressed in baculovirus infected Sf9 insect cells using HDAC substrate 3 measured after 30 mins by fluorescence assay
Sequence of Histone deacetylase 1 (Q13547 whole entry): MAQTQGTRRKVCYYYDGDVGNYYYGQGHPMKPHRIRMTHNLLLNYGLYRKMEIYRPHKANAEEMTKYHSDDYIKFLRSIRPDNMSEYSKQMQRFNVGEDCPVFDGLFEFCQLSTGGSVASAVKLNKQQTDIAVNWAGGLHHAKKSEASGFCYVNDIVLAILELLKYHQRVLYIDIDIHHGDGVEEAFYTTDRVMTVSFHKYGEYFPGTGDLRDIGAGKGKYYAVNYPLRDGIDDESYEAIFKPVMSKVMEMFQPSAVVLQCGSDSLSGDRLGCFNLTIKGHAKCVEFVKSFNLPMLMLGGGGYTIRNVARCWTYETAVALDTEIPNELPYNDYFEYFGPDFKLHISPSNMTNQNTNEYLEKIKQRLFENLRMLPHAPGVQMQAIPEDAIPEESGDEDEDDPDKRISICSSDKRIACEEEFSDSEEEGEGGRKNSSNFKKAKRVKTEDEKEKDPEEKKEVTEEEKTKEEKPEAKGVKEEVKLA

[11] = target: T1, Histone deacetylase 11 (Homo sapiens) (UniProt Q96DB2); assay: Inhibition of recombinant human full length HDAC11 expressed in baculovirus infected insect cells at 30 uM using HDAC class 2a substrate measured after 30 mins by fluorescence assay relative to control
T1 sequence (whole entry): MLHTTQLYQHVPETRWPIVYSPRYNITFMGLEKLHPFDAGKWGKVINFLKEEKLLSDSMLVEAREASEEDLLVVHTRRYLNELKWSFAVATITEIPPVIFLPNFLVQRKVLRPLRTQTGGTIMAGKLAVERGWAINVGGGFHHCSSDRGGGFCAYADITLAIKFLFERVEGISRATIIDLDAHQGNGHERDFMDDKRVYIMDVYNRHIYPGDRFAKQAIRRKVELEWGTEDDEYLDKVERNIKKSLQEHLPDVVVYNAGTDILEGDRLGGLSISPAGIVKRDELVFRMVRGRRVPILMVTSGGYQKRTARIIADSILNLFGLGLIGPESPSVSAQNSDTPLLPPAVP

[12] = Substrate activity at PYSOCA in human CMEC/D3 cells assessed as transporter-mediated drug uptake measured for 2 mins at 37degC in presence of diphenhydramine; format: ADME, cell-based
Summary of the method: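 Uptake by hCMEC/D3 cells was measured at various substrate concentrations, at 37 °C for 2 min, with or without diphenhydramine (100 µM). Data were analysed by Michaelis-Menten and Lineweaver-Burk plots using nonlinear least-squares regression (Eqs. 1 and 2). Mean ± S.E., n = 4.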

[13] = target: T2, Histone deacetylase 8 (Homo sapiens) (UniProt Q9BY41); assay: Inhibition of recombinant human full length C-terminal His-tagged HDAC8 expressed in baculovirus infected insect cells at 30 uM using HDAC class 2a substrate measured after 30 mins by fluorescence assay relative to control
T2 sequence (whole entry): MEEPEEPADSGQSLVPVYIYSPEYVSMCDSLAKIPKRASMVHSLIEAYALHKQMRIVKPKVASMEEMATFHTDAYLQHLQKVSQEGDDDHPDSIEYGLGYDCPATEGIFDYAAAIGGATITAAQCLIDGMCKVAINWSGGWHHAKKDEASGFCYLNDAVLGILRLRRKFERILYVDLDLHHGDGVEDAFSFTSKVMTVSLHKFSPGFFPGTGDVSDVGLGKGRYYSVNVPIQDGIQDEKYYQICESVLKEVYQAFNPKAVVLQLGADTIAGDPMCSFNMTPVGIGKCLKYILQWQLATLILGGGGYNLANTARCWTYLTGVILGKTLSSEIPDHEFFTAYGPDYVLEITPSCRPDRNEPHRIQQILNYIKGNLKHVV

Question: What does the source list for `COc1ccc(CN(CCN(C)C)c2ccc(C(=O)Nc3ccccc3N)cn2)cc1`?
Answer: pBBB [1]: 42.4 microL/min/g; Activity [2]: Not Active; Activity [3]: Active; Activity [4]: Not Active; Activity [5]: Not Active; Activity [6]: Not Active; Activity [7]: Active; Activity [8]: Active; Activity [9]: Not Active; IC50 [10]: 1500 nM; inhibition [11]: < 10%; Activity [12]: Not Active; inhibition [13]: < 10%
